According to paper PMC9476207 (ACS Omega, 2022):

Columns and labels:
RPMI-8226 = test: NCI-60 single-dose antiproliferative screen; format: cell-based; details: Homo sapiens, RPMI-8226, 48 h, read-out: growth percent
How it was run: (§1)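 NCI-60 protocol. Lines were grown in RPMI 1640 with 5% FBS and 2 mM L-glutamine, plated and incubated 24 h at 37 °C; time-zero plates were TCA-fixed. The test compound was dissolved in DMSO, diluted in medium with 50 μg/mL gentamicin and given once at a final 10^-5 M (DMSO control) for 48 h. Cells were fixed with cold TCA (1 h, 4 °C) and stained with 0.4% SRB in 1% acetic acid for 10 min. Dye was dissolved in 10 mM Trizma base and read at 515 nm. Growth percent was calculated from time-zero, test and control ODs.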

HOP-62 = test: NCI-60 single-dose antiproliferative screen; format: cell-based; details: Homo sapiens, HOP-62, 48 h, read-out: growth percent
How it was run: as §1

NCI-H226 = test: NCI-60 single-dose antiproliferative screen; format: cell-based; details: Homo sapiens, NCI-H226, 48 h, read-out: growth percent
How it was run: as §1

NCI-H23 = test: NCI-60 single-dose antiproliferative screen; format: cell-based; details: Homo sapiens, NCI-H23, 48 h, read-out: growth percent
How it was run: as §1

NCI-H322M = test: NCI-60 single-dose antiproliferative screen; format: cell-based; details: Homo sapiens, 48 h, read-out: growth percent
How it was run: as §1

NCI-H522 = test: NCI-60 single-dose antiproliferative screen; format: cell-based; details: Homo sapiens, NCI-H522, 48 h, read-out: growth percent
How it was run: as §1

HCC-2998 = test: NCI-60 single-dose antiproliferative screen; format: cell-based; details: Homo sapiens, HCC 2998, 48 h, read-out: growth percent
How it was run: as §1

HT29 = test: NCI-60 single-dose antiproliferative screen; format: cell-based; details: Homo sapiens, HT-29, 48 h, read-out: growth percent
How it was run: as §1

SF-295 = test: NCI-60 single-dose antiproliferative screen; format: cell-based; details: Homo sapiens, SF-295, 48 h, read-out: growth percent
How it was run: as §1

LOX IMVI = test: NCI-60 single-dose antiproliferative screen; format: cell-based; details: Homo sapiens, 48 h, read-out: growth percent
How it was run: as §1

UACC-62 = test: NCI-60 single-dose antiproliferative screen; format: cell-based; details: Homo sapiens, UACC-62, 48 h, read-out: growth percent
How it was run: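 Cells grown in RPMI 1640 with 5% FBS and 2 mM L-glutamine, plated and held 24 h at 37 °C; time-zero plates TCA-fixed. DMSO stocks were diluted in gentamicin-containing medium to a final 10^-5 M, with a DMSO-only control. Exposure 48 h, 5% CO2. Adherent cells TCA-fixed 1 h at 4 °C, stained with 0.4% SRB, solubilised in 10 mM Trizma base, read at 515 nm. Growth percent derived from ODtzero, ODtest and ODctrl.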

IGROV1 = test: NCI-60 single-dose antiproliferative screen; format: cell-based; details: Homo sapiens, IGROV-1, 48 h, read-out: growth percent
How it was run: as §1

OVCAR-3 = test: NCI-60 single-dose antiproliferative screen; format: cell-based; details: Homo sapiens, OVCAR-3, 48 h, read-out: growth percent
How it was run: as §1

NCI/ADR-RES = test: NCI-60 single-dose antiproliferative screen; format: cell-based; details: Homo sapiens, 48 h, read-out: growth percent
How it was run: as §1

786-0 = test: NCI-60 single-dose antiproliferative screen; format: cell-based; details: Homo sapiens, 786-0, 48 h, read-out: growth percent
How it was run: as §1

ACHN = test: NCI-60 single-dose antiproliferative screen; format: cell-based; details: Homo sapiens, 48 h, read-out: growth percent
How it was run: as §1

CAKI-1 = test: NCI-60 single-dose antiproliferative screen; format: cell-based; details: Homo sapiens, CAKI-1, 48 h, read-out: growth percent
How it was run: as §1

RXF 393 = test: NCI-60 single-dose antiproliferative screen; format: cell-based; details: Homo sapiens, RXF 393, 48 h, read-out: growth percent
How it was run: as §1

DU-145 = test: NCI-60 single-dose antiproliferative screen; format: cell-based; details: Homo sapiens, DU-145, 48 h, read-out: growth percent
How it was run: as §1

MCF-7 = test: NCI-60 single-dose antiproliferative screen; format: cell-based; details: Homo sapiens, MCF7, 48 h, read-out: growth percent
How it was run: as §1

NCI-H460 cells [1] = test: Wound healing assay; format: cell-based, human
NCI-H460 cells [2] = test: Colony-forming ability; format: cell-based, human

SMILES	activity at 10 µM (RPMI-8226)	activity at 10 µM (HOP-62)	activity at 10 µM (NCI-H226)	activity at 10 µM (NCI-H23)	activity at 10 µM (NCI-H322M)	activity at 10 µM (NCI-H522)	activity at 10 µM (HCC-2998)	activity at 10 µM (HT29)	activity at 10 µM (SF-295)	activity at 10 µM (LOX IMVI)	activity at 10 µM (UACC-62)	activity at 10 µM (IGROV1)	activity at 10 µM (OVCAR-3)	activity at 10 µM (NCI/ADR-RES)	activity at 10 µM (786-0)	activity at 10 µM (ACHN)	activity at 10 µM (CAKI-1)	activity at 10 µM (RXF 393)	activity at 10 µM (DU-145)	activity at 10 µM (MCF-7)	further results
COc1cc(CNC(=O)CCCC/C=C/C(C)C)ccc1OCc1cn(-c2ccc([N+](=O)[O-])cc2)nn1 [14e, (E)-N-(3-Methoxy-4-((1-(4-nitrophenyl)-1H-1,2,3-triazol-4-yl)methoxy)benzyl)-8methylnon-6-enamide]	61.8%	80.9%	89.6%	83.2%	97.9%	78.2%	108%	98.1%	89%	89.5%	69.3%	90.4%	92.7%	29%	93.7%	82%	90.7%	99.7%	105%	83.5%	–
COc1cc(CNC(=O)CCCC/C=C/C(C)C)ccc1OCc1cn(-c2cccc([N+](=O)[O-])c2)nn1 [14f, (E)-N-(3-Methoxy-4-((1-(3-nitrophenyl)-1H-1,2,3-triazol-4-yl)methoxy)benzyl)-8-methylnon-6-enamide]	65.9%	97.4%	90.9%	88%	94.1%	82.6%	101%	88.9%	104%	92.9%	70%	89.4%	105%	81.8%	73.4%	78.9%	81.7%	92.7%	109%	74.1%	–
COc1cc(CNC(=O)CCCC/C=C/C(C)C)ccc1OCc1cn(-c2ccc(F)cc2)nn1 [14h, (E)-N-(4-((1-(4-Fluorophenyl)-1H-1,2,3-triazol-4-yl)methoxy)-3-methoxybenzyl)-8-methylnon-6-enamide]	68.4%	84.1%	74.2%	81.4%	91.8%	70.2%	110%	106%	90.5%	84.2%	71.9%	97%	96.4%	70.6%	83.7%	81.2%	88.4%	95.3%	96.1%	89.3%	–
COc1cc(CNC(=O)CCCC/C=C/C(C)C)ccc1OCc1cn(-c2ccccc2F)nn1 [14i, (E)-N-(4-((1-(2-Fluorophenyl)-1H-1,2,3-triazol-4-yl)methoxy)-3-methoxybenzyl)-8-methylnon-6-enamide]	81.3%	85%	81.3%	95.3%	90.2%	77.5%	97.2%	107%	99%	87.1%	76.2%	101%	97.5%	89.8%	97.2%	83%	90.6%	103%	106%	97.1%	–
COc1cc(CNC(=O)CCCC/C=C/C(C)C)ccc1OCc1cn(-c2ccc(C#N)cc2)nn1 [14j, (E)-N-(4-((1-(4-Cyanophenyl)-1H-1,2,3-triazol-4-yl)methoxy)-3-methoxybenzyl)-8-methylnon-6-enamide]	65.4%	103%	100%	72.1%	95.3%	88.2%	94.5%	95.6%	102%	78.2%	81.8%	100%	109%	79.7%	91.7%	–	74.6%	90.8%	44.4%	103%	migration capacity (wound healing) (NCI-H460 cells [1]): moderate wound healing; colony-forming ability (NCI-H460 cells [2]): inhibited the colony-forming ability
COc1cc(CNC(=O)CCCC/C=C/C(C)C)ccc1OCc1cn(-c2ccc(Br)cc2)nn1 [14k, (E)-N-(4-((1-(4-Bromophenyl)-1H-1,2,3-triazol-4-yl)methoxy)-3-methoxybenzyl)-8-methylnon-6-enamide]	57.4%	88.2%	86.3%	70.2%	90.6%	82.5%	88.8%	98.1%	85.4%	83.7%	63%	72.7%	100%	72%	92%	87.7%	74.3%	105%	98.8%	76.2%	–
COc1cc(CNC(=O)CCCC/C=C/C(C)C)ccc1OCc1cn(-c2ccc(C)cc2)nn1 [14n, (E)-N-(3-Methoxy-4-((1-(p-tolyl)-1H-1,2,3-triazol-4-yl)methoxy)benzyl)-8-methylnon-6-enamide]	74.1%	86.4%	75.8%	87.9%	89.4%	62.1%	108%	100%	98.9%	85.1%	70.2%	98.5%	91.8%	87.4%	99.6%	72%	88.5%	102%	97%	96.3%	–
COc1cc(CNC(=O)CCCC/C=C/C(C)C)ccc1OCc1cn(-c2ccc(C)c(C)c2)nn1 [14p, (E)-N-(4-((1-(3,4-Dimethylphenyl)-1H-1,2,3-triazol-4-yl)methoxy)-3-methoxybenzyl)-8-methylnon-6-enamide]	67.3%	97.4%	86.9%	74.9%	101%	80.7%	101%	97.8%	88.8%	84.5%	75.1%	98.8%	100%	80.6%	99.8%	68.5%	94.3%	98.2%	108%	86.9%	–
